# Results taken from ChEMBL document CHEMBL1129602, “Indole derivatives as a new class of steroid 5 alpha-reductase inhibitors” (J Med Chem, 1996).
# Several values for one entry are separate records, joined by “and”; a condition that tells them apart may be missing. Equal entries are not always repeated.
# What was measured:
# [1] = system: Rattus norvegicus; assay: Percent conversion of testosterone to dihydrotestosterone in prostate of rats at 3 mg/kg of compound given perorally; type: functional, Prostate gland; settings: route oral
# How it was run: (§1)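 Rats dosed orally at 1–30 mg/kg, with controls at 0 mg/kg. Prostates removed 4 h later and homogenized. Testosterone and DHT in the homogenate measured by radioimmunoassay and expressed as % conversion of T to DHT. Mean ± SEM of four rats. Groups compared with the 0 mg/kg control by Dunnett test.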
# [2] = molecular target: T1, 3-oxo-5-alpha-steroid 4-dehydrogenase 1 (Rattus norvegicus) (UniProt P24008); assay: Inhibitory activity of compound towards 5-alpha reductase from rat =; settings: 100 nM
# T1 sequence (whole entry): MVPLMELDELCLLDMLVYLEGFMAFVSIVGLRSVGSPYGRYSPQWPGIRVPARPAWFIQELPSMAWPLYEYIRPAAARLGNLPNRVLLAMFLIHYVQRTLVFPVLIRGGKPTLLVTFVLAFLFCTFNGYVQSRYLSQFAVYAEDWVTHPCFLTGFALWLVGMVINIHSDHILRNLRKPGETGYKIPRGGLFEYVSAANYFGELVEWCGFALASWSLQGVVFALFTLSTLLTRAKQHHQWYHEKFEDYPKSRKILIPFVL
# [3] = system: Rattus norvegicus; assay: Percent conversion of testosterone to dihydrotestosterone in prostate of rats at 10 mg/kg of compound given perorally; type: functional, Prostate gland; settings: route oral; how it was run: as §1
# [4] = molecular target: T2, 3-oxo-5-alpha-steroid 4-dehydrogenase 2 (Rattus norvegicus, UniProt P31214); assay: Compound was tested in vitro for inhibitory activity against type 2 5-alpha reductase Isozyme homogenated from rat epididymis; type: functional
# T2 sequence (P31214 whole entry): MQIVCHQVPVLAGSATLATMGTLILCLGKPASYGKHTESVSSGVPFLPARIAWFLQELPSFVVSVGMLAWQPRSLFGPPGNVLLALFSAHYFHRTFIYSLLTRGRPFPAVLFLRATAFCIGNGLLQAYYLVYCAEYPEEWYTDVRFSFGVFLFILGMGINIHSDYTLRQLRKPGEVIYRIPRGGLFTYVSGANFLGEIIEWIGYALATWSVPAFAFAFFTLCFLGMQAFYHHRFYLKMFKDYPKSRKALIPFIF
# How it was run: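 Epididymal particulates from male Wistar rats (200–300 g), pelleted at 100000g for 0.5 h. Compounds added in ethanol. Incubated 37 °C for 10 min, then stopped and extracted with ethyl acetate. Inhibition taken from [14C]DHT conversion versus a blank.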
# [5] = system: Rattus norvegicus; assay: Percent conversion of testosterone to dihydrotestosterone in prostate of rats at 0 mg/kg of compound given perorally; type: functional, Prostate gland; settings: route oral; how it was run: as §1
# [6] = Compound was tested in vitro for inhibitory activity against 5-alpha reductase isozyme homogenated from transfected Namalwa; type: functional
# How it was run: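 Homogenate of Namalwa cells transfected to express human type 2 isozyme, 40 μg cellular protein per assay. Buffer 0.1 M Na2HPO4–citrate pH 5.5 with 0.3 μM [14C]testosterone and 2 mM NADPH, across a range of drug concentrations. IC50 given as mean ± SEM of three separate experiments.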
# [7] = system: Rattus norvegicus; assay: Percent conversion of testosterone to dihydrotestosterone in prostate of rats at 1 mg/kg of compound given perorally; type: functional, Prostate gland; settings: route oral; how it was run: as §1
# [8] = system: Rattus norvegicus; assay: Percent conversion of testosterone to dihydrotestosterone in prostate of rats at 30 mg/kg of compound given perorally; type: functional, Prostate gland; settings: route oral; how it was run: as §1
# [9] = molecular target: T3, 3-oxo-5-alpha-steroid 4-dehydrogenase 1 (Rattus norvegicus, UniProt P24008); assay: 5 alpha- reductase inhibitory activity; type: functional
# T3 sequence (P24008 whole entry): T1 sequence (whole entry)
# [10] = system: Rattus norvegicus; assay: Concentration of testosterone (T) and DHT in homogenate was determined by radio immunoassay. Values are presented of Four rats, at dose mg/kg, p.o. =10.; type: functional; how it was run: as §1
SMILES,IC50 [2] [nM],IC50 [4] [nM],IC50 [6] [nM],IC50 [9] [nM],Conversion [1] [%],Conversion [3] [%],Conversion [5],Conversion [7] [%],Conversion [8] [%],Conversion [10] [%]
C/C(=C\C(=O)Nc1ccccc1OCCCC(=O)O)c1ccc2c(ccn2C(c2ccccc2)c2ccccc2)c1,,,,5.6,,,,,,
Cc1c(O[C@@H](C)c2ccc(CC(C)C)cc2)ccc(C(=O)Nc2ccccc2OCCCC(=O)O)c1C (racemic),,,78.7,,88,56,91%,82,54,
CC/C(=C\C(=O)Nc1ccccc1OCCCC(=O)O)c1ccc2c(ccn2C(c2ccccc2)c2ccccc2)c1,,,,2.5,,,,,,
CCCC(CCC)n1ccc2cc(/C(=C/C(=O)Nc3ccccc3OCCCC(=O)O)CC)ccc21,,,341,,87,84,96%,,73,84

# Continued by falling IC50 [6], values first:
IC50 [2] [nM],IC50 [4] [nM],IC50 [6] [nM],IC50 [9] [nM],SMILES,Conversion [1] [%],Conversion [3] [%],Conversion [5],Conversion [7] [%],Conversion [8] [%],Conversion [10] [%]
,,357,,CC/C(=C\C(=O)Nc1ccccc1OCCCC(=O)O)c1ccc2c(ccn2C(c2ccc(F)cc2)c2ccc(F)cc2)c1,76,70,94%,,50,
,,215,,C/C(=C\C(=O)Nc1ccccc1OCCCC(=O)O)c1ccc2c(ccn2C(c2ccc(F)cc2)c2ccc(F)cc2)c1,,85,98% and 93%,,62,
10,2.1,0.58,,CC(C)(C)NC(=O)[C@H]1CC[C@H]2[C@@H]3CC[C@H]4NC(=O)C=C[C@]4(C)[C@H]3CC[C@]12C [FINASTERIDE],49,50,84%,64,39,
